Experimental data taken from ChEMBL document CHEMBL1146929, “Biological evaluation of a multi-targeted small molecule inhibitor of tumor-induced angiogenesis” (Bioorg Med Chem Lett, 2006).

How the values were obtained:
[1] = biological target: T1, Serine/threonine-protein kinase Sgk1 (Homo sapiens, UniProt O00141); experiment: Inhibitory activity against SGK
T1 sequence (O00141 whole entry): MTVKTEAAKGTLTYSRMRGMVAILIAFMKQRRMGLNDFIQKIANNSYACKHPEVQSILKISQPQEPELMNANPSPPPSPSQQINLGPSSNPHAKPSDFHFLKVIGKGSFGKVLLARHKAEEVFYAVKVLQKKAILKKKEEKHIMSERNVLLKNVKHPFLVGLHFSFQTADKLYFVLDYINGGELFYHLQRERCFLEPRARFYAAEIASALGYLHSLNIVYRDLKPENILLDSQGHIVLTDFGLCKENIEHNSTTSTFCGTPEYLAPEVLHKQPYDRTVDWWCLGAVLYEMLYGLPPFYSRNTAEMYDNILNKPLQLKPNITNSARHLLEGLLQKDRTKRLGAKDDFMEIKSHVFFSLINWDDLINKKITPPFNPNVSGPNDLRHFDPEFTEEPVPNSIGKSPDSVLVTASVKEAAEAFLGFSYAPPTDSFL
Procedure, shortened: (§1)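 IMAP fluorescence-polarization kinase assay: phosphorylated fluorescent peptide substrate binds immobilized metal beads, giving a measure of kinase activity. Reactions were run with ATP at three times the Km of each kinase.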

[2] = AUC in Wistar rat at 50 mg/kg, po; type: ADME, organism-based; parameters: dose 50 mg/kg, route oral; conditions: plasma
Procedure, shortened: (§2)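 Single doses given iv and orally. Mice (athymic nude) received 10 mg/kg iv, with bleeds at 1, 5, 15, 30 min and 1-24 h, and 50 or 200 mg/kg po, with bleeds at 5 min-24 h. Wistar rats received 5 mg/kg iv through a femoral arterial catheter, with jugular bleeds to 24 h, and 50 or 200 mg/kg po, with bleeds to 48 h. The iv vehicle was 2% DMA/10% PEG400/88% of 40% HPBCD and the oral vehicle 2% Klucel LF/0.1% Tween 80. EDTA plasma was assayed by LC-MS/MS against a calibration of 1-2000 ng/mL.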

[3] = Half life in nude mice at 200 mg/kg, po; type: ADME, organism-based; parameters: dose 200 mg/kg, route oral; conditions: mouse, in vivo; procedure, shortened: as §2
HUVEC [4] = experiment: Inhibitory activity against bFGF-induced proliferation of HUVEC cells; type: functional, cell-based; conditions: Homo sapiens
Procedure, shortened: (§3)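 HUVECs were grown to subconfluence, serum-starved for 24 h, then given compound for 2 h before stimulation with 20 ng/mL VEGF or 5 ng/mL bFGF. BrdU label was added after 20 h with compound. Incorporation was read 4 h later with a peroxidase anti-BrdU antibody and colorimetric detection. IC50 came from a single experiment in duplicate.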

[5] = AUC in Wistar rat at 5 mg/kg, iv; type: ADME, organism-based; parameters: dose 5 mg/kg, route intravenous; conditions: plasma; procedure, shortened: as §2
HCT-116 = experiment: Antiproliferative activity against HCT116 by MTT assay; type: functional, cell-based; conditions: Homo sapiens
Procedure, shortened: (§4)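 Exponentially growing HCT116 or H460a tumor cells were plated and held overnight at 37 C before compound was added. Proliferation was read as MTT formazan formation during a 2.5 h incubation 6 days after plating. IC50 came from a single experiment run in duplicate.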

Mus musculus [6] = experiment: Inhibition of VEGF-induced corneal angiogenesis in C57/BL6 mice at 50 mg/kg, po after 7 days; type: functional; conditions: C57/BL6, Cornea, 168 h
Procedure, shortened: (§5)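 VEGF-containing pellets were implanted in the cornea of C57/BL6 mice. Cohorts were dosed orally bid at 12.5, 50 or 200 mg/kg for 7 days, after which the area of corneal angiogenesis (mm2) was quantified against vehicle. Body weight was monitored throughout.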

Mus musculus [7] = experiment: Inhibition of tumor growth in nude mice implanted with H460a cells at 200 mg/kg, po after 28 days; type: functional; conditions: 672 h
[8] = biological target: Protein kinase C alpha type (Homo sapiens, UniProt P17252); experiment: Inhibitory activity against PKC alpha
Procedure, shortened: (§6)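 IMAP homogeneous fluorescence-polarisation kinase assay: phosphorylated fluorescent peptide substrate binds immobilised metal beads, read as kinase activity. Reactions run at ATP three times the Km for each enzyme.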

[9] = Cmax in nude mice at 200 mg/kg, po; type: ADME, organism-based; parameters: dose 200 mg/kg, route oral; conditions: mouse, in vivo; procedure, shortened: as §2
[10] = Volume of distribution in nude mice at 10 mg/kg, iv; type: ADME, organism-based; parameters: dose 10 mg/kg, route intravenous; conditions: mouse, in vivo, read-out: Vdss; procedure, shortened: as §2
[11] = AUC in nude mice at 50 mg/kg, po; type: ADME, organism-based; parameters: dose 50 mg/kg, route oral; conditions: mouse, plasma; procedure, shortened: as §2
[12] = Cmax in Wistar rat at 200 mg/kg, po; type: ADME, organism-based; parameters: dose 200 mg/kg, route oral; conditions: in vivo; procedure, shortened: as §2
[13] = Volume of distribution in Wistar rat at 5 mg/kg, iv; type: ADME, organism-based; parameters: dose 5 mg/kg, route intravenous; conditions: in vivo, read-out: Vdss; procedure, shortened: as §2
[14] = Half life in nude mice at 10 mg/kg, iv; type: ADME, organism-based; parameters: dose 10 mg/kg, route intravenous; conditions: mouse, in vivo; procedure, shortened: as §2
[15] = Cmax in nude mice at 50 mg/kg, po; type: ADME, organism-based; parameters: dose 50 mg/kg, route oral; conditions: mouse, in vivo; procedure, shortened: as §2
[16] = biological target: Protein kinase C delta type (Homo sapiens, UniProt Q05655); experiment: Inhibitory activity against PKC delta; procedure, shortened: as §1
Chain of Protein kinase C delta type (Q05655 whole entry): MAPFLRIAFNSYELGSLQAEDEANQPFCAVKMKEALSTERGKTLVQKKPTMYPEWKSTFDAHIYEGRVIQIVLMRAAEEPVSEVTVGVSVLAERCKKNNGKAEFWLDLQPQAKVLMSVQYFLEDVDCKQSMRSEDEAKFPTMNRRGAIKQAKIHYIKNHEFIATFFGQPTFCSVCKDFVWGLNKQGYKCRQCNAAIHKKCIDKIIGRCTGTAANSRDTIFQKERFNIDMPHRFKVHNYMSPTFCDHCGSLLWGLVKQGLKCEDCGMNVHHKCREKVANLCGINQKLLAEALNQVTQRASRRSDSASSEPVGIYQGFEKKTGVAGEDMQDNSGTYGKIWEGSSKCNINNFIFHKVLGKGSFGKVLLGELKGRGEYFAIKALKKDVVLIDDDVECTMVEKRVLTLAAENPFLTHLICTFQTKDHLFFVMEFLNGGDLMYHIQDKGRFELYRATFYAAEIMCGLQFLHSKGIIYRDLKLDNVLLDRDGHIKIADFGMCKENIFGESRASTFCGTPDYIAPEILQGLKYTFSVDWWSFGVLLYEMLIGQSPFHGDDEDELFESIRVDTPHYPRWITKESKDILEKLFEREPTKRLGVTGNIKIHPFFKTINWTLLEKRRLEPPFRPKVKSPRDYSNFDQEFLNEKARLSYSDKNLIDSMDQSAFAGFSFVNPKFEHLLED

[17] = Half life in Wistar rat at 200 mg/kg, po; type: ADME, organism-based; parameters: dose 200 mg/kg, route oral; conditions: in vivo; procedure, shortened: as §2
[18] = Half life in Wistar rat at 50 mg/kg, po; type: ADME, organism-based; parameters: dose 50 mg/kg, route oral; conditions: in vivo; procedure, shortened: as §2
[19] = biological target: RAC-alpha serine/threonine-protein kinase (Homo sapiens, UniProt P31749); experiment: Inhibitory activity against AKT; procedure, shortened: as §1
Chain of RAC-alpha serine/threonine-protein kinase (P31749 whole entry): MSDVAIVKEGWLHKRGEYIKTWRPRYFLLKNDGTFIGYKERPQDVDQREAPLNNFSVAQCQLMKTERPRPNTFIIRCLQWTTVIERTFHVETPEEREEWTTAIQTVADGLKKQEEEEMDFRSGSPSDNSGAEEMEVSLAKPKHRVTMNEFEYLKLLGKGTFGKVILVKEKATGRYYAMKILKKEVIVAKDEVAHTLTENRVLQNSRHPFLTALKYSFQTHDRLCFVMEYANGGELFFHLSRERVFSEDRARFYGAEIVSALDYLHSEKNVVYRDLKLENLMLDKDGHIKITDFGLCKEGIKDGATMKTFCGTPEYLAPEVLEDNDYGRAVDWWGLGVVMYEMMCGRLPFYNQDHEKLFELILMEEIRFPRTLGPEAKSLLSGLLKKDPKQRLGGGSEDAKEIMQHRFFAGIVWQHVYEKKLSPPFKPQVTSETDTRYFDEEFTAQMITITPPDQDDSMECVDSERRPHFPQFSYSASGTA

[20] = biological target: Cyclin-dependent kinase 1/cyclin B (Homo sapiens, UniProt P06493); experiment: Inhibition of CDK1/cyclinB; type: protein-complex assay; procedure, shortened: as §1
Mus musculus [21] = experiment: Inhibition of tumor growth in nude mice implanted with H460a cells at 50 mg/kg, po after 28 days; type: functional; conditions: 672 h
Ephrin type-B receptor 3 = biological target: T2, Ephrin type-B receptor 3 (Homo sapiens, UniProt P54753); experiment: Inhibitory activity against EphB3; procedure, shortened: as §1
T2 sequence (P54753 whole entry): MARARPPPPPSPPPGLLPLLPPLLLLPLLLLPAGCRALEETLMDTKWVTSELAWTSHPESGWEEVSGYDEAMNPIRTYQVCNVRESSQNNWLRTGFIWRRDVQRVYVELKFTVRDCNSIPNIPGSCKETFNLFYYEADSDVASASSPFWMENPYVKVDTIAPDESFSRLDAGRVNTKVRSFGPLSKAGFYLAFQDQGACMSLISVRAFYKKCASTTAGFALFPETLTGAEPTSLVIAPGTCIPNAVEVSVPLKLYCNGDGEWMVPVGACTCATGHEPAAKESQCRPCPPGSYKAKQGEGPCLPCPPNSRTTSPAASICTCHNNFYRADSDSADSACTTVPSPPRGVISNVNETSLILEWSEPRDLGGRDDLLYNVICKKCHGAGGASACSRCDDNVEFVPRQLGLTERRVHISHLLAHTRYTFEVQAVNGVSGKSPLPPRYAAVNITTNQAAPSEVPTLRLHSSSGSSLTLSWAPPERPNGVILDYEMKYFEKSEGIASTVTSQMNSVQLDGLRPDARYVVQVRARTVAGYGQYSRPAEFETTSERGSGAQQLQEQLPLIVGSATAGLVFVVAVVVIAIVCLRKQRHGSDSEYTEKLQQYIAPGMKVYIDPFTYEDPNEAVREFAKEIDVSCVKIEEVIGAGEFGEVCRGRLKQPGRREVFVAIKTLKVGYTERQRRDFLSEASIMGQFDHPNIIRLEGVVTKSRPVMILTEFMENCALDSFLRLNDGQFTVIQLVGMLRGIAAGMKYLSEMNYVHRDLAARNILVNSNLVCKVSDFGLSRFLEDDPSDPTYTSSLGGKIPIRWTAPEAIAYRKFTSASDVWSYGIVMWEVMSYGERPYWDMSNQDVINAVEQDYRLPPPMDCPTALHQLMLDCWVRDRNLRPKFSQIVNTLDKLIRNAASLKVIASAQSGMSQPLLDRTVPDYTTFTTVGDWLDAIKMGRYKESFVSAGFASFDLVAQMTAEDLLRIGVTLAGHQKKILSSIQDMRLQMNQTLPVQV

[22] = biological target: Platelet-derived growth factor receptor (Homo sapiens, UniProt P09619+P16234); experiment: Inhibitory activity against recombinant human PDGFR; type: protein-complex assay
[23] = Half life in Wistar rat at 5 mg/kg, iv; type: ADME, organism-based; parameters: dose 5 mg/kg, route intravenous; conditions: in vivo; procedure, shortened: as §2
[24] = Clearance in nude mice at 10 mg/kg, iv; type: ADME, organism-based; parameters: dose 10 mg/kg, route intravenous; conditions: mouse, in vivo; procedure, shortened: as §2
[25] = Cmax in Wistar rat at 50 mg/kg, po; type: ADME, organism-based; parameters: dose 50 mg/kg, route oral; conditions: in vivo; procedure, shortened: as §2
[26] = AUC in nude mice at 10 mg/kg, iv; type: ADME, organism-based; parameters: dose 10 mg/kg, route intravenous; conditions: mouse, plasma; procedure, shortened: as §2
[27] = Half life in nude mice at 50 mg/kg, po; type: ADME, organism-based; parameters: dose 50 mg/kg, route oral; conditions: mouse, in vivo; procedure, shortened: as §2
NCI-H460 = experiment: Antiproliferative activity against H460a by MTT assay; type: functional, cell-based; conditions: Homo sapiens; procedure, shortened: as §4
Mus musculus [28] = experiment: Inhibition of tumor growth in nude mice implanted with H460a cells at 100 mg/kg, po after 28 days; type: functional; conditions: 672 h
[29] = biological target: cAMP-dependent protein kinase (PKA) (Homo sapiens, UniProt P22694+P17612+P22612); experiment: Inhibitory activity against PKA; type: protein assay; procedure, shortened: as §1
[30] = biological target: Mitogen-activated protein kinase 1 (Homo sapiens, UniProt P28482); experiment: Inhibitory activity against Erk2; procedure, shortened: as §6
Chain of Mitogen-activated protein kinase 1 (P28482 whole entry): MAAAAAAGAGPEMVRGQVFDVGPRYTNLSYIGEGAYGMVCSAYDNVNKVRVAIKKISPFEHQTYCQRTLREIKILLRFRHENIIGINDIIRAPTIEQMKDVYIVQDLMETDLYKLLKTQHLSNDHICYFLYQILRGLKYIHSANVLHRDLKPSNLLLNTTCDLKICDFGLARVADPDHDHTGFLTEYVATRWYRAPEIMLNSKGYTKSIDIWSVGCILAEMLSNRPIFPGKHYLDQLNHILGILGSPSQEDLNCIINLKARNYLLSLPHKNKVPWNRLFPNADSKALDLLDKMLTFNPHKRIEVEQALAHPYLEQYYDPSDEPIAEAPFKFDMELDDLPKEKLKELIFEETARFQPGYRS

[31] = AUC in nude mice at 200 mg/kg, po; type: ADME, organism-based; parameters: dose 200 mg/kg, route oral; conditions: mouse, plasma; procedure, shortened: as §2
[32] = AUC in Wistar rat at 200 mg/kg, po; type: ADME, organism-based; parameters: dose 200 mg/kg, route oral; conditions: plasma; procedure, shortened: as §2
[33] = Clearance in Wistar rat at 5 mg/kg, iv; type: ADME, organism-based; parameters: dose 5 mg/kg, route intravenous; conditions: in vivo; procedure, shortened: as §2
HUVEC [34] = experiment: Inhibitory activity against VEGF-induced proliferation of HUVEC cells; type: functional, cell-based; conditions: Homo sapiens; procedure, shortened: as §3
[35] = biological target: Vascular endothelial growth factor receptor 2 (Homo sapiens, UniProt P35968); experiment: Inhibitory activity against recombinant human KDR
Chain of Vascular endothelial growth factor receptor 2 (P35968 whole entry): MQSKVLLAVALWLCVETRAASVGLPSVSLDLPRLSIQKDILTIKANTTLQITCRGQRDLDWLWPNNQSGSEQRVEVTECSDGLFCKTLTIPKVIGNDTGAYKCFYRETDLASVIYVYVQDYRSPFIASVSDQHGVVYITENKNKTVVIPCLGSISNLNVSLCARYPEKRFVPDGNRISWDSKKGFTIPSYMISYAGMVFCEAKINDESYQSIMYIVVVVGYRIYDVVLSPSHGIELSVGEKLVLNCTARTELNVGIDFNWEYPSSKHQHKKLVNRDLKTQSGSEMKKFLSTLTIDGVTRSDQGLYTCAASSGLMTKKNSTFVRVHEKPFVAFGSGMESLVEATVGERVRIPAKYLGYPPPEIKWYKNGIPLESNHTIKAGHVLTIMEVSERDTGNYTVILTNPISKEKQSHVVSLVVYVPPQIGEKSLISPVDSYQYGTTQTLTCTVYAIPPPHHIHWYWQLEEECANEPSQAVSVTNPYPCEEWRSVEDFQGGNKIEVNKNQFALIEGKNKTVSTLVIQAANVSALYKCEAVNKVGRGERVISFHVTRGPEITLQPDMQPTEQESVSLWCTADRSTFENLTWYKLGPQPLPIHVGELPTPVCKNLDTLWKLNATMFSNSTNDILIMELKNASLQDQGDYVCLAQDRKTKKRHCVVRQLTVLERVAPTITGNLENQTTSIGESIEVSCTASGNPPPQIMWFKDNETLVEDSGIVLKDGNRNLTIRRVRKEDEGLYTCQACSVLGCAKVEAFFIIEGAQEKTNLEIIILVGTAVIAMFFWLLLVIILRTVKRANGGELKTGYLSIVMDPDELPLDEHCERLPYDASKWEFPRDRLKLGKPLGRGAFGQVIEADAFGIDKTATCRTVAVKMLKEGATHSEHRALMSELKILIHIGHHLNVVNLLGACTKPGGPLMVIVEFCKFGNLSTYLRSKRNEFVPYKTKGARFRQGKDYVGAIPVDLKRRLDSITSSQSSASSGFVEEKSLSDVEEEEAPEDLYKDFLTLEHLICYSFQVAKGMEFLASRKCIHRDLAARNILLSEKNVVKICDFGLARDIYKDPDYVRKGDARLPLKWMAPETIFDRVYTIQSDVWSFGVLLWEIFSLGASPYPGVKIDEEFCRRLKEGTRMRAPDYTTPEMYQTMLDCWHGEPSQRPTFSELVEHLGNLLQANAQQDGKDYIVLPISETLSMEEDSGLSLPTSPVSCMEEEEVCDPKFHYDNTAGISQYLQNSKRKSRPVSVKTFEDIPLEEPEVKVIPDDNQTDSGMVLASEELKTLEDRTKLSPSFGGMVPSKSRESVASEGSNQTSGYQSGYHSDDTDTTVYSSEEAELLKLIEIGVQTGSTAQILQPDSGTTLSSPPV

Mus musculus [36] = experiment: Inhibition of VEGF-induced corneal angiogenesis in C57/BL6 mice at 200 mg/kg, po after 7 days; type: functional; conditions: C57/BL6, Cornea, 168 h; procedure, shortened: as §5

IC50 [1]: > 125 µM
AUC [2]: 40900 ng·h/mL
half-life [3]: 102 min
AUC [5]: 2770 ng·h/mL
IC50 (HCT-116): 3000 nM
IC50 [8]: > 125 µM
Cmax [9]: 82.6 µg/mL
Vd [10]: 1.9 L/kg
AUC [11]: 96500 ng·h/mL
Cmax [12]: 10300 ng/mL
Vd [13]: 3.7 L/kg
half-life [14]: 120 min
Cmax [15]: 29100 ng/mL
IC50 [16]: > 125 µM
half-life [17]: 468 min
half-life [18]: 300 min
IC50 [19]: > 125 µM
IC50 [20]: > 125 µM
IC50 (Ephrin type-B receptor 3): 1250 nM
IC50 [22]: 83 nM
half-life [23]: 258 min
clearance [24]: 13.8 mL/min/kg
Cmax [25]: 3160 ng/mL
AUC [26]: 12100 ng·h/mL
half-life [27]: 114 min
IC50 (NCI-H460): 2500 nM
IC50 [29]: 9.01 µM
IC50 [30]: 12.6 µM
AUC [31]: 260 µg·h/mL
AUC [32]: 285 µg·h/mL
clearance [33]: 32.5 mL/min/kg
IC50 [35]: 50 nM
SMILES: COc1ccc(N2Cc3cnc(Nc4ccc(F)cc4)nc3N(C3CC[C@@H](O)C3)C2=O)cc1 (single isomer, unassigned)
IC50 (HUVEC [4]): 149 nM
inhibition in vivo at 50 mg/kg (Mus musculus [6]): 67%
inhibition in vivo at 200 mg/kg (Mus musculus [7]): 95%
inhibition in vivo at 50 mg/kg (Mus musculus [21]): 78%
inhibition in vivo at 100 mg/kg (Mus musculus [28]): 87%
IC50 (HUVEC [34]): 35 nM
inhibition in vivo at 200 mg/kg (Mus musculus [36]): 91%
